Data reported in ChEMBL document CHEMBL4390648, “Chemical synthesis, crystal structure, versatile evaluation of their biological activities and molecular simulations of novel pyrithiobac derivatives” (Eur J Med Chem, 2019).
Converted amounts (≈) assume the structure as drawn. The source made the active and inactive calls. No cut-off for these calls is given here.

What was measured:
Tobacco mosaic virus [1] = experiment: Antiviral activity against Tobacco mosaic virus inoculated in Nicotiana tabacum leaves assessed as passivation by measuring local lesion numbers at 500 mg/l pre-incubated with virus for 30 mins followed by inoculation and measured up to 4 days; type: functional
How it was run: (§1)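 Passivation assay: TMV mixed with an equal volume of compound solution for 30 min, then rubbed onto the left half of N. tabacum L. leaves. The right half received virus mixed with solvent as control. Local lesions counted 3–4 days after inoculation. Compounds tested at 500 or 100 mg/L.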

Tobacco mosaic virus [2] = experiment: Antiviral activity against Tobacco mosaic virus inoculated in Nicotiana tabacum leaves assessed as passivation by measuring local lesion numbers at 100 mg/l pre-incubated with virus for 30 mins followed by inoculation and measured up to 4 days; type: functional; how it was run: as §1
Mythimna separata = experiment: Insecticidal activity against Mythimna separata assessed as larval mortality at 600 mg/l by leaf-dip method; type: functional
Arabidopsis thaliana [3] = experiment: Inhibition of Arabidopsis thaliana AHAS catalytic subunit using pyruvate as substrate at 10 uM measured after 30 mins by colorimetric method relative to control
How it was run: (§2)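 Colorimetric assay in 50 mM potassium phosphate pH 7.0 with 50 mM pyruvate, 1 mM thiamine diphosphate, 10 mM MgCl2 and 10 μM FAD. Incubated 30 min at 37 °C for plant AHAS and 30 °C for fungal AHAS. Acetolactate formed was then quantified.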

Candida albicans [4] = experiment: Antifungal activity against Candida albicans SC5314 grown in YNB medium incubated for 24 hrs by microdilution method; type: functional; conditions: SC5314, 24 h
How it was run: (§3)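 C. albicans standard strain SC5314 and clinical isolates g5 and 17# tested by broth microdilution in YNB or RPMI 1640 medium. Plates incubated at 35 °C for up to 72 h, with visual readings taken at 24 h. MIC taken as the lowest concentration preventing visible growth.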

Candida albicans [5] = experiment: Antifungal activity against Candida albicans isolate 17 grown in RPMI 1640 medium incubated for 24 hrs by microdilution method; type: functional; conditions: isolate 17, 24 h; how it was run: as §3
Candida albicans [6] = experiment: Inhibition of Candida albicans AHAS catalytic subunit at 100 uM using pyruvate as substrate measured after 30 mins by colorimetric method relative to control; how it was run: as §2
[7] = tested on: Severe acute respiratory syndrome-related coronavirus; experiment: Inhibition of SARS coronavirus M protease using AVLQSGFRKK as substrate at 20 uM by FRET assay relative to control
How it was run: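 Purified SARS-CoV Mpro assayed by FRET. Protein, compound and substrate were preheated at 37 °C and oscillated. Fluorescence (ex 320/em 405 nm) was read every 5 s for 200 reads.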

Fusarium fujikuroi = experiment: Antifungal activity against Gibberella fujikuroi assessed as reduction in growth at 50 mg/l by mycelium growth rate method relative to control; type: functional
How it was run: (§4)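 Mycelium growth rate method against S. sclerotiorum, P. capsici, P. piricola, R. cerealis, W. anthracnose and R. bakanae. Each compound tested at 50 mg/L, with chlorothalonil and PTB as controls. Relative inhibitory ratio (%) calculated from mycelial growth.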

Candida albicans [8] = experiment: Antifungal activity against Candida albicans isolate g5 grown in YNB medium incubated for 24 hrs by microdilution method; type: functional; conditions: isolate g5, 24 h; how it was run: as §3
Candida albicans [9] = experiment: Antifungal activity against Candida albicans isolate g5 grown in RPMI 1640 medium incubated for 24 hrs by microdilution method; type: functional; conditions: isolate g5, 24 h; how it was run: as §3
Arabidopsis thaliana [10] = experiment: Inhibition of Arabidopsis thaliana AHAS catalytic subunit using pyruvate as substrate at 100 uM measured after 30 mins by colorimetric method relative to control; how it was run: as §2
Sclerotinia sclerotiorum = experiment: Antifungal activity against Sclerotinia sclerotiorum assessed as reduction in growth at 50 mg/l by mycelium growth rate method relative to control; type: functional; how it was run: as §4
Colletotrichum = experiment: Antifungal activity against Colletotrichum (W. anthracnose) assessed as reduction in growth at 50 mg/l by mycelium growth rate method relative to control; type: functional; how it was run: as §4
Candida albicans [11] = experiment: Antifungal activity against Candida albicans isolate 17 grown in YNB medium incubated for 24 hrs by microdilution method; type: functional; conditions: isolate 17, 24 h; how it was run: as §3
Phytophthora capsici = experiment: Antifungal activity against Phytophthora capsici assessed as reduction in growth at 50 mg/l by mycelium growth rate method relative to control; type: functional; how it was run: as §4
Candida albicans [12] = experiment: Antifungal activity against Candida albicans SC5314 grown in RPMI 1640 medium incubated for 24 hrs by microdilution method; type: functional; conditions: SC5314, 24 h; how it was run: as §3
Ceratobasidium cereale = experiment: Antifungal activity against Rhizoctonia cerealis assessed as reduction in growth at 50 mg/l by mycelium growth rate method relative to control; type: functional; how it was run: as §4
[13] = tested on: Brassica rapa subsp. oleifera; experiment: Herbicidal activity against Brassica campestris L assessed as inhibition of rape root growth at 10 mg/l root growth incubated for 48 hrs relative to control; type: functional
How it was run: (§5)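 Rape seeds soaked in distilled water for 4 h, then placed on filter paper wetted with inhibitor solution, 15 seeds per 6-cm dish. Germinated in the dark at 28 °C for 48 h. Mean length of 10 roots per plate measured.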

[14] = tested on: Botryosphaeria berengeriana; experiment: Antifungal activity against Physalospora pyricola assessed as reduction in growth at 50 mg/l by mycelium growth rate method relative to control; type: functional; how it was run: as §4
Candida albicans [15] = experiment: Inhibition of Candida albicans AHAS catalytic subunit at 10 uM using pyruvate as substrate measured after 30 mins by colorimetric method relative to control; how it was run: as §2
[16] = tested on: Brassica rapa subsp. oleifera; experiment: Herbicidal activity against Brassica campestris L assessed as inhibition of rape root growth at 100 mg/l root growth incubated for 48 hrs relative to control; type: functional; how it was run: as §5

Compound	inhibition at 500 µg/mL (Tobacco mosaic virus [1]) [%]	mortality at 600 µg/mL (Mythimna separata) [%]	inhibition (Arabidopsis thaliana [3]) [%]	MIC (Candida albicans [4]) [µg/mL]	MIC (Candida albicans [5]) [µg/mL]	inhibition (Candida albicans [6]) [%]	inhibition [7] [%]	inhibition at 50 µg/mL (Fusarium fujikuroi) [%]	MIC (Candida albicans [8]) [µg/mL]	MIC (Candida albicans [9]) [µg/mL]	inhibition (Arabidopsis thaliana [10]) [%]	inhibition at 50 µg/mL (Sclerotinia sclerotiorum) [%]	inhibition at 50 µg/mL (Colletotrichum) [%]	MIC (Candida albicans [11]) [µg/mL]	inhibition at 50 µg/mL (Phytophthora capsici) [%]	MIC (Candida albicans [12]) [µg/mL]	inhibition at 50 µg/mL (Ceratobasidium cereale) [%]	inhibition (INH) [13] [%]	inhibition at 50 µg/mL [14] [%]	inhibition (Candida albicans [15]) [%]	other results
COc1nc(OC)nc(Sc2ccc(C(=O)O)cc2Br)n1	21.4	10	22.4	> 100	> 100	92.4	25	57.6	> 100	> 100	30	77.8	35.7	> 100	41.7	> 100	58.3	0	46.9	50.1	inhibition (Tobacco mosaic virus [2]): inactive; inhibition (INH) [16]: 34.3%
COc1nc(OC)nc(Sc2ccc(Br)cc2C(=O)O)n1	0	45	12	> 100	> 100	96.7	48.8	6.1	> 100	> 100	19	66.7	23.8	> 100	33.3	> 100	58.3	5.2	59.4	59.3	inhibition (Tobacco mosaic virus [2]): inactive; inhibition (INH) [16]: 55.1%
COc1nc(OC)nc(Sc2ccc(C(=O)O)cc2Cl)n1	0	20	12.6	100 (≈ 305 µM)	> 100	73	25.5	27.3	100 (≈ 305 µM)	> 100	15.3	69.4	16.7	25 (≈ 76.3 µM)	58.3	> 100	59.5	0	42.2	25.6	inhibition (Tobacco mosaic virus [2]): inactive; inhibition (INH) [16]: 58.2%
COc1nc(OC)nc(Sc2cccc(Cl)c2C#N)n1	0	5	19.8	> 100	> 100	59.5	76.6	21.2	> 100	> 100	79.3	50	40.5	> 100	33.3	> 100	27.4	0	51.6	38.9	inhibition (Tobacco mosaic virus [2]): inactive; inhibition (INH) [16]: 17.4%
COc1cc(OC)nc(Sc2cc(C(F)(F)F)ccc2C#N)n1	35.8	65	18	> 100	> 100	26.1	29.9	45.5	> 100	> 100	91.6	11.1	26.2	> 100	66.7	> 100	70.2	12.3	28.1	7.9	inhibition (Tobacco mosaic virus [2]): inactive; inhibition (INH) [16]: 66.1%
COc1nc(OC)nc(Sc2ccc(F)cc2C(=O)O)n1	0	80	3.3	> 100	100 (≈ 321 µM)	77.6	94.5	30.3	> 100	> 100	68.6	55.6	19	50 (≈ 161 µM)	16.7	> 100	57.1	1.6	45.3	56.1	inhibition (Tobacco mosaic virus [2]): inactive; inhibition (INH) [16]: 33.3%
COc1nc(OC)nc(Sc2ccc(C#N)cc2Cl)n1	29.6	30	43.2	> 100	> 100	73.6	12.8	42.4	> 100	> 100	89.6	36.1	33.3	> 100	8.3	> 100	54.8	28.4	60.9	65.4	inhibition (Tobacco mosaic virus [2]): inactive; inhibition (INH) [16]: 60.3%
COc1nc(OC)nc(Sc2cccc(F)c2C#N)n1	0	20	34.5	6.25 (≈ 21.4 µM)	100 (≈ 342 µM)	70.4	90.8	24.2	12.5 (≈ 42.8 µM)	100 (≈ 342 µM)	86.5	63.9	42.9	3.12 (≈ 10.7 µM)	33.3	100 (≈ 342 µM)	52.4	2.2	45.3	46.3	inhibition (Tobacco mosaic virus [2]): inactive; inhibition (INH) [16]: 26.2%
COc1nc(OC)nc(Sc2ccc(C(=O)O)c(C(F)(F)F)c2)n1	42.3	80	21.8	> 100	> 100	21.2	22.2	36.4	> 100	> 100	75.5	75	16.7	> 100	8.3	> 100	38.1	4	43.8	8.6	inhibition at 100 µg/mL (Tobacco mosaic virus [2]): 6.2%; inhibition (INH) [16]: 16.5%
COc1nc(OC)nc(Sc2ccc(C(=O)O)cc2F)n1	0	30	13.8	> 100	> 100	94.9	89.5	6.1	> 100	> 100	18.7	61.1	19	3.12 (≈ 10 µM)	16.7	> 100	57.1	0	53.1	52.3	inhibition (Tobacco mosaic virus [2]): inactive; inhibition (INH) [16]: 27.6%
